Assay [1] deals with Plasmodium falciparum. The assay can be described thus: In vitro antimalarial activity for Plasmodium falciparum W2. Format: functional, organism-based.
The subject of assay [2] is Plasmodium falciparum. The assay can be described thus: In vitro antimalarial activity against Plasmodium falciparum D6 relative to artemisinin. Format: functional. The procedure, abridged: (§1)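 Relative potency is the artemisinin IC50 divided by the analog IC50, × 100%, with artemisinin set at 100%. Tested in vitro against P. falciparum D-6 or W-2.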
In assay [3] the test system is Plasmodium falciparum. The assay can be described thus: In vitro antimalarial activity against Plasmodium falciparum W-2 relative to artemisinin. Format: functional. The procedure, abridged:
as §1

The subject of assay [4] is Plasmodium falciparum. Nature of the assay: In vitro antimalarial activity for Plasmodium falciparum D6. Format: functional, organism-based.
The subject of assay [5] is Plasmodium falciparum. Nature of the assay: In vitro antimalarial activity for Plasmodium falciparum W2; Not active. Format: functional, organism-based.
Assay [6] relates to Plasmodium falciparum. The assay can be described thus: In vitro antimalarial activity for Plasmodium falciparum D6 in LDH […] assay. Format: functional, organism-based. Put shortly:
(§2)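 In vitro test against P. falciparum D-6 or W-2 using Makler's parasite lactate dehydrogenase (pLDH) assay, which reads out parasite pLDH enzyme activity. Run at the University of Mississippi.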
For orientation: LDH leaks from cells whose membrane has failed.

For assay [7], the system named is Plasmodium falciparum. Nature of the assay: In vitro antimalarial activity for Plasmodium falciparum W2 in LDH […] assay. Format: functional, organism-based. Put shortly: as §2
Assay [8] deals with Plasmodium falciparum. The assay can be described thus: In vitro antimalarial activity for Plasmodium falciparum D6; Not active. Type of assay: functional, organism-based.

Here are results for ten compounds from ChEMBL document CHEMBL1129568, “Structure-activity relationships of the antimalarial agent artemisinin. 3. Total synthesis of (+)-13-carbaartemisinin and related tetra- and tricyclic structures” (J Med Chem, 1996).

In brackets after ≈: the same amount, converted by molar mass.

With `C[C@@H]1CC[C@H]2[C@@H](C)CO[C@H]3C[C@]4(C)CC[C@@H]1[C@@]32OO4`, the IC50 came out at 0.00078 µg/mL (≈ 0.00293 µM) with Plasmodium falciparum [1] and 0.00172 µg/mL (≈ 0.00646 µM) in the assay on Plasmodium falciparum [4]. Besides, the Relative activity is listed as 53 in the assay on Plasmodium falciparum [2] and 58 with Plasmodium falciparum [3].

`COC[C@H](C)[C@@H]1CC[C@@H](C)[C@@H]2CC[C@]3(C)C=C[C@@]21OO3`: the IC50 result in the assay with Plasmodium falciparum [5] is “Not Active”; with Plasmodium falciparum [4], 0.92 µg/mL (≈ 3.28 µM).

In the case of `C[C@@H]1CC[C@@H]([C@@H](C)COCc2ccccc2)[C@@]23CC[C@@](C)(CC[C@@H]12)OO3`, the values for the IC50 with Plasmodium falciparum [1] and with Plasmodium falciparum [4] were 0.66 µg/mL (≈ 1.84 µM) and 0.29 µg/mL (≈ 0.809 µM), respectively.

On to `C[C@@H]1CC[C@H]2[C@@H](C)C(=O)O[C@@H]3C[C@@]4(C)CC[C@@H]1[C@]32OO4`, for which the IC50 stood at 0.006 µg/mL (≈ 0.0214 µM) in the assay with Plasmodium falciparum [6], 0.0126 µg/mL (≈ 0.045 µM) in the assay on Plasmodium falciparum [1], 0.02 µg/mL (≈ 0.0713 µM) with Plasmodium falciparum [7] and 0.0388 µg/mL (≈ 0.138 µM) in the assay on Plasmodium falciparum [4]. The Relative activity with Plasmodium falciparum [2] was found to be 23.3; in the assay with Plasmodium falciparum [3], 11.

As to `C[C@@H]1CC[C@@H]([C@@H](C)CO)[C@@]23C=C[C@@](C)(CC[C@@H]12)OO3`, the IC50 entry in the assay with Plasmodium falciparum [5] was “Not Active”; in the assay with Plasmodium falciparum [4], 1 µg/mL (≈ 3.75 µM).

For `COC[C@H](C)[C@@H]1CC[C@@H](C)[C@@H]2CC[C@]3(C)CC[C@@]21OO3`, the values for the IC50 in the assay with Plasmodium falciparum [1] and with Plasmodium falciparum [4] were 0.7 µg/mL (≈ 2.48 µM) and 0.31 µg/mL (≈ 1.1 µM), respectively.

`C[C@@H]1CC[C@@H]([C@@H](C)COCc2ccccc2)[C@@]23C=C[C@@](C)(CC[C@@H]12)OO3`: the IC50 result in the assay on Plasmodium falciparum [5] and with Plasmodium falciparum [8] was “Not Active” throughout.

On to `C[C@@H]1CC[C@@H]([C@@H](C)CO)[C@@]23CC[C@@](C)(CC[C@@H]12)OO3`, for which the IC50 came out at 1.5 µg/mL (≈ 5.59 µM) in the assay on Plasmodium falciparum [1] and 0.3 µg/mL (≈ 1.12 µM) in the assay on Plasmodium falciparum [4].

`C[C@@H]1CC[C@H]2[C@@H](C)CO[C@@H]3C[C@@]4(C)CC[C@@H]1[C@]32OO4`: the IC50 came to 0.00279 µg/mL (≈ 0.0105 µM) with Plasmodium falciparum [1] and 0.00287 µg/mL (≈ 0.0108 µM) in the assay on Plasmodium falciparum [4]. For the same compound, the Relative activity is on record as 32 with Plasmodium falciparum [2] and 16 with Plasmodium falciparum [3].

For the compound `C[C@@H]1CC[C@H]2[C@@H](C)C(=O)O[C@@H]3O[C@@]4(C)CC[C@@H]1[C@]32OO4` [ARTEMISININ], the IC50 came to 0.0014 µg/mL (≈ 0.00496 µM) with Plasmodium falciparum [6], 0.00048 µg/mL (≈ 0.0017 µM) with Plasmodium falciparum [1], 0.0022 µg/mL (≈ 0.00779 µM) in the assay with Plasmodium falciparum [7] and 0.00097 µg/mL (≈ 0.00344 µM) in the assay on Plasmodium falciparum [4]. For the same compound, the Relative activity in the assay with Plasmodium falciparum [2] and with Plasmodium falciparum [3] was 100 throughout.

In general, IC50 refers to the point on the concentration scale where inhibition reaches its midpoint. A low value points to greater potency in that assay.
